{
  "source": "ChEMBL document CHEMBL3272325",
  "about": "“Structure-activity relationships of dimeric Catharanthus alkaloids. 1. Deacetylvinblastine amide (vindesine) sulfate” (J Med Chem, 1978)",
  "key": {"P388 [1]": {"system": "P388", "experiment": "Antitumor activity against mouse P388 cells allografted in mouse assessed as increase in life span at 0.9 mg/kg/day, ip administered from day 1 to day 9 relative to untreated control", "assay_type": "functional", "conditions": "route intraperitoneal", "procedure,_shortened": "(§1)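 P388 ascites implanted ip in mice, 10 animals per group. Sulfate salts given ip either daily on days 1-9 or as a single dose on day 1. Median life span was calculated using all deaths and survivors. Percent increase in life span was taken over untreated controls. The highest nontoxic dose was noted.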"}, "P388 [2]": {"system": "P388", "experiment": "Antitumor activity against mouse P388 cells allografted in mouse assessed as increase in life span at 4 mg/kg/day, ip after 1 day", "assay_type": "functional", "conditions": "24 h, route intraperitoneal", "procedure,_shortened": "as §1"}, "P388 [3]": {"system": "P388", "experiment": "Antitumor activity against mouse P388 cells allografted in mouse assessed as increase in life span at 6 mg/kg/day, ip after 1 day", "assay_type": "functional", "conditions": "24 h, route intraperitoneal", "procedure,_shortened": "as §1"}, "[4]": {"experiment": "Acute toxicity in ip dosed mouse", "assay_type": "organism-based", "conditions": "in vivo"}, "[5]": {"experiment": "Antitumor activity against mouse Gardner lymphosarcoma cell allografted in mouse at 0.2 to 0.3 mg/kg/day, ip", "assay_type": "functional", "conditions": "route intraperitoneal", "procedure,_shortened": "(§2)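 Ridgeway osteogenic sarcoma and Gardner lymphosarcoma in mice, with sulfate salts given ip daily on days 1-9. Tumor growth inhibition versus controls scored in bands: +++ = 75-100%, ++ = 50-75%, ± = under 25%.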"}, "B16 [6]": {"system": "B16", "experiment": "Antitumor activity against mouse B16 cells allografted in B6D2F1 mouse assessed as mean survival time at 0.648 mg/kg/day, ip administered on day 5, 9 and 13 (reference value: 20.0 days)", "assay_type": "functional", "conditions": "route intraperitoneal", "procedure,_shortened": "(§3)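 Male B6D2F1 mice implanted ip on day 0 with 0.25 mL of a 20% (w/v) B16 melanoma brei. Alkaloid sulfate salts given ip on days 1, 5, 9 or on days 5, 9, 13, groups of 10, against 30 untreated controls. Read-outs: median survival time with range of individual deaths, and percent increase in life span, with survivors counted on day 56.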"}, "B16 [7]": {"system": "B16", "experiment": "Antitumor activity against mouse B16 cells allografted in C57Bl/6 mouse assessed as mean survival time at 0.9 mg/kg/day, ip administered on day 5, 9 and 13 (reference value: 21.5 days)", "conditions": "route intraperitoneal"}, "B16 [8]": {"system": "B16", "experiment": "Antitumor activity against mouse B16 cells allografted in B6D2F1 mouse assessed as mean survival time at 0.648 mg/kg/day, ip administered on day 1, 5 and 9 (reference value: 20.0 days)", "assay_type": "functional", "conditions": "route intraperitoneal", "procedure,_shortened": "as §3"}, "B16 [9]": {"system": "B16", "experiment": "Antitumor activity against mouse B16 cells allografted in B6D2F1 mouse assessed as mean survival time at 3 mg/kg/day, ip administered on day 5, 9 and 13 (reference value: 20.0 days)", "assay_type": "functional", "conditions": "route intraperitoneal", "procedure,_shortened": "as §3"}, "B16 [10]": {"system": "B16", "experiment": "Antitumor activity against mouse B16 cells allografted in B6D2F1 mouse assessed as mean survival time at 1.8 mg/kg/day, ip administered on day 1, 5 and 9 (reference value: 20.0 days)", "assay_type": "functional", "conditions": "route intraperitoneal", "procedure,_shortened": "as §3"}, "[11]": {"experiment": "Antitumor activity against mouse P1534(J) cells allografted in mouse assessed as tumor growth inhibition at 0.2 mg/kg/day, ip administered from day 1 to day 9 relative to unreated control", "assay_type": "functional", "conditions": "P1534J, route intraperitoneal, read-out: TGI", "procedure,_shortened": "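P1534(J) leukemia implanted subcutaneously in mice. Sulfate salts given ip daily on days 1-9. Read-out was percent inhibition of tumor growth relative to untreated controls. The highest nontoxic dose was recorded.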"}, "P388 [12]": {"system": "P388", "experiment": "Antitumor activity against mouse P388 cells allografted in mouse assessed as increase in life span at 9 mg/kg/day, ip after 1 day", "assay_type": "functional", "conditions": "24 h, route intraperitoneal", "procedure,_shortened": "as §1"}, "P388 [13]": {"system": "P388", "experiment": "Antitumor activity against mouse P388 cells allografted in mouse assessed as increase in life span at 0.27 mg/kg/day, ip administered from day 1 to day 9 relative to untreated control", "assay_type": "functional", "conditions": "route intraperitoneal", "procedure,_shortened": "as §1"}, "B16 [14]": {"system": "B16", "experiment": "Antitumor activity against mouse B16 cells allografted in B6D2F1 mouse assessed as increase in life span at 1.08 mg/kg/day, ip administered on day 5, 9 and 13 measured for 56 days relative to untreated control", "assay_type": "functional", "conditions": "route intraperitoneal", "procedure,_shortened": "as §3"}, "Gallus gallus": {"system": "Gallus gallus", "experiment": "Neurotoxicity in iv dosed chicken assessed as neuromuscular disturbance by measuring loss of balance", "assay_type": "organism-based", "conditions": "in vivo"}, "B16 [15]": {"system": "B16", "experiment": "Antitumor activity against mouse B16 cells allografted in B6D2F1 mouse assessed as mean survival time at 0.389 mg/kg/day, ip administered on day 1, 5 and 9 (reference value: 20.0 days)", "assay_type": "functional", "conditions": "route intraperitoneal", "procedure,_shortened": "as §3"}, "B16 [16]": {"system": "B16", "experiment": "Antitumor activity against mouse B16 cells allografted in B6D2F1 mouse assessed as increase in life span at 1.8 mg/kg/day, ip administered on day 1, 5 and 9 measured for 56 days relative to untreated control", "assay_type": "functional", "conditions": "route intraperitoneal", "procedure,_shortened": "as §3"}, "[17]": {"experiment": "Toxicity in ip dosed mouse allografted with mouse p388 cells administered from day 1 to day 9", "assay_type": "organism-based", "conditions": "in vivo, read-out: MNTD", "procedure,_shortened": "as §1"}, "B16 [18]": {"system": "B16", "experiment": "Antitumor activity against mouse B16 cells allografted in B6D2F1 mouse assessed as mean survival time at 3 mg/kg/day, ip administered on day 1, 5 and 9 (reference value: 20.0 days)", "assay_type": "functional", "conditions": "route intraperitoneal", "procedure,_shortened": "as §3"}, "P388 [19]": {"system": "P388", "experiment": "Antitumor activity against mouse P388 cells allografted in mouse assessed as increase in life span at 0.10 mg/kg/day, ip administered from day 1 to day 9 relative to untreated control", "assay_type": "functional", "conditions": "route intraperitoneal", "procedure,_shortened": "as §1"}, "B16 [20]": {"system": "B16", "experiment": "Antitumor activity against mouse B16 cells allografted in B6D2F1 mouse assessed as increase in life span at 1.8 mg/kg/day, ip administered on day 5, 9 and 13 measured for 56 days relative to untreated control", "assay_type": "functional", "conditions": "route intraperitoneal", "procedure,_shortened": "as §3"}, "B16 [21]": {"system": "B16", "experiment": "Antitumor activity against mouse B16 cells allografted in B6D2F1 mouse assessed as increase in life span at 0.648 mg/kg/day, ip administered on day 5, 9 and 13 measured for 56 days relative to untreated control", "assay_type": "functional", "conditions": "route intraperitoneal", "procedure,_shortened": "as §3"}, "[22]": {"experiment": "Antitumor activity against mouse Ridgeway osteogenic sarcoma cells allografted in mouse at 0.2 to 0.3 mg/kg/day, ip", "assay_type": "functional", "conditions": "route intraperitoneal", "procedure,_shortened": "as §2"}, "B16 [23]": {"system": "B16", "experiment": "Antitumor activity against mouse B16 cells allografted in B6D2F1 mouse assessed as increase in life span at 0.648 mg/kg/day, ip administered on day 1, 5 and 9 measured for 56 days relative to untreated control", "assay_type": "functional", "conditions": "route intraperitoneal", "procedure,_shortened": "as §3"}, "B16 [24]": {"system": "B16", "experiment": "Antitumor activity against mouse B16 cells allografted in B6D2F1 mouse assessed as increase in life span at 3 mg/kg/day, ip administered on day 5, 9 and 13 measured for 56 days relative to untreated control", "assay_type": "functional", "conditions": "route intraperitoneal", "procedure,_shortened": "as §3"}, "B16 [25]": {"system": "B16", "experiment": "Antitumor activity against mouse B16 cells allografted in B6D2F1 mouse assessed as increase in life span at 1.08 mg/kg/day, ip administered on day 1, 5 and 9 measured for 56 days relative to untreated control", "assay_type": "functional", "conditions": "route intraperitoneal", "procedure,_shortened": "as §3"}, "B16 [26]": {"system": "B16", "experiment": "Antitumor activity against mouse B16 cells allografted in B6D2F1 mouse assessed as mean survival time at 1.8 mg/kg/day, ip administered on day 5, 9 and 13 (reference value: 20.0 days)", "assay_type": "functional", "conditions": "route intraperitoneal", "procedure,_shortened": "as §3"}, "P388 [27]": {"system": "P388", "experiment": "Antitumor activity against mouse P388 cells allografted in mouse assessed as increase in life span at 0.6 mg/kg/day, ip administered from day 1 to day 9 relative to untreated control", "assay_type": "functional", "conditions": "route intraperitoneal", "procedure,_shortened": "as §1"}, "P388 [28]": {"system": "P388", "experiment": "Antitumor activity against mouse P388 cells allografted in mouse assessed as increase in life span at 1.8 mg/kg/day, ip after 1 day", "assay_type": "functional", "conditions": "24 h, route intraperitoneal", "procedure,_shortened": "as §1"}, "B16 [29]": {"system": "B16", "experiment": "Antitumor activity against mouse B16 cells allografted in C57Bl/6 mouse assessed as mean survival time at 0.9 mg/kg/day, ip administered on day 1, 5 and 9 (reference value: 24.6 days)", "assay_type": "functional", "conditions": "route intraperitoneal"}},
  "data": [
    {"smiles": "CC[C@]1(O)C[C@@H]2CN(CCc3c([nH]c4ccccc34)[C@@](C(=O)OC)(c3cc4c(cc3OC)N(C)[C@H]3[C@@](O)(C(N)=O)[C@H](O)[C@]5(CC)C=CCN6CC[C@]43[C@@H]65)C2)C1.O=S(=O)(O)O", "note": "[VINDESINE SULFATE]", "values": [
      {"measurement": "ILS at 0.9 mg/kg/day", "setting": "P388 [1]", "value": 177, "unit": "%"},
      {"measurement": "ILS at 4 mg/kg/day", "setting": "P388 [2]", "value": 77, "unit": "%"},
      {"measurement": "ILS at 6 mg/kg/day", "setting": "P388 [3]", "value": 109, "unit": "%"},
      {"measurement": "LD50", "setting": "[4]", "value": 6.3, "unit": "mg/kg"},
      {"measurement": "TGI", "setting": "[5]", "value": 75, "unit": "%"},
      {"measurement": "MST", "setting": "B16 [6]", "value": 27, "unit": "days"},
      {"measurement": "MST", "setting": "B16 [7]", "value": 38.3, "unit": "days"},
      {"measurement": "MST", "setting": "B16 [8]", "value": 35, "unit": "days"},
      {"measurement": "MST", "setting": "B16 [9]", "value": 29.5, "unit": "days"},
      {"measurement": "MST", "setting": "B16 [10]", "value": 48.5, "unit": "days"},
      {"measurement": "inhibition in vivo at 0.2 mg/kg/day", "setting": "[11]", "value": 74, "unit": "%"},
      {"measurement": "ILS at 9 mg/kg/day", "setting": "P388 [12]", "value": 190, "unit": "%"},
      {"measurement": "ILS at 0.27 mg/kg/day", "setting": "P388 [13]", "value": 172, "unit": "%"},
      {"measurement": "ILS at 1.08 mg/kg/day", "setting": "B16 [14]", "value": 58, "unit": "%"},
      {"measurement": "Activity", "setting": "Gallus gallus", "value": "Non-toxic"},
      {"measurement": "MST", "setting": "B16 [15]", "value": 37, "unit": "days"},
      {"measurement": "ILS at 1.8 mg/kg/day", "setting": "B16 [16]", "value": 142, "unit": "%"},
      {"measurement": "MTD", "setting": "[17]", "value": 0.9, "unit": "mg/kg/day"},
      {"measurement": "MST", "setting": "B16 [18]", "value": 47.5, "unit": "days"},
      {"measurement": "ILS at 0.1 mg/kg/day", "setting": "P388 [19]", "value": 109, "unit": "%"},
      {"measurement": "ILS at 1.8 mg/kg/day", "setting": "B16 [20]", "value": 90, "unit": "%"},
      {"measurement": "ILS at 0.648 mg/kg/day", "setting": "B16 [21]", "value": 35, "unit": "%"},
      {"measurement": "TGI", "setting": "[22]", "value": 75, "unit": "%"},
      {"measurement": "ILS at 0.648 mg/kg/day", "setting": "B16 [23]", "value": 75, "unit": "%"},
      {"measurement": "ILS at 3 mg/kg/day", "setting": "B16 [24]", "value": 48, "unit": "%"},
      {"measurement": "ILS at 1.08 mg/kg/day", "setting": "B16 [25]", "value": 110, "unit": "%"},
      {"measurement": "MST", "setting": "B16 [26]", "value": 39, "unit": "days"},
      {"measurement": "ILS at 0.6 mg/kg/day", "setting": "P388 [27]", "value": 213, "unit": "%"},
      {"measurement": "ILS at 1.8 mg/kg/day", "setting": "P388 [28]", "value": 54, "unit": "%"},
      {"measurement": "MST", "setting": "B16 [29]", "value": 39.3, "unit": "days"}
    ]}
  ]
}
